Published values collected from several papers.
Lines come from different studies, so protocols differ.

The concentration of `CC(C)Oc1cccc(-c2cnc(N3CCC(C(N)=O)CC3)s2)c1` is reported as 0 nM (male Swiss mouse, brain; oral, 30 mg/kg, 12 h, single dose).
The IC50 of `CC1=CC[C@H]2[C@@H]([C@@H]1CC[C@H]1[C@]3(C)CC[C@H](O)C(C)(C)O[C@H]3CC[C@]1(C)O)C(C)(C)CC[C@]2(C)O` is reported as over 50 µM (KB 3-1; cell growth or viability, MTT; 72 h).
`CC(C)(Nc1nc(-c2ccccn2)nc2ccccc12)c1ccccn1` gave a concentration of 5060 ng/mL (female BALB/c mouse, plasma; oral, 50 mg/kg, 4 h).
For `CC(C)(O)c1ccccc1-c1ccc2[nH]c(/C=C/c3ccc(C(F)(F)F)cc3)nc2c1`, the MRT was 116 h (male human, plasma; oral, 30 mg, single dose, fasted, healthy volunteers).
`CC(C)CN(C[C@@H](O)[C@H](Cc1ccccc1)NC(=O)O[C@H]1CO[C@H]2OCC[C@H]21)S(=O)(=O)c1ccc(N)cc1` has a concentration of 397 ng/mL (BALB/c mouse, plasma; intravenous, 25 mg/kg, 1 h).
`CN(CCC(=O)O)C(=O)c1ccc2c(c1)CC[C@@H]1[C@@H]2CC[C@]2(C)C(c3cncc(F)c3)=CC[C@@H]12` gave an IC50 of 4.1 µM (UDP-glucuronosyltransferase 1A1 (UGT1A1, Homo sapiens, UniProt P22309); enzyme activity, inhibitor; human, liver microsomes).
`COc1ccc(S(=O)(=O)ON=C2C=C(C)C(=O)C(C)=C2)cc1` gave a CC50 of over 15.5 µM (HMEC; cell growth or viability).
With `CC(C)=CCC[C@@]1(C)C(CC[C@H]2[C@]3(C)CC[C@H](O)C(C)(C)O[C@H]3CC[C@@]2(C)O)=C(C)CC[C@H]1O` the IC50 was over 50 µM (KB 3-1; cell growth or viability, MTT; 72 h).
